# STAT3 activator: activators of IL-6 induced STAT3 signaling. hit rate 0.91% among 190,000. activation (% of control), % at 5.6 µM. U3A cells, IL-6 STAT3-luciferase reporter, luminescence; 100% = signal with IL-6 EC80 alone;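 active = activation above the screen-wide mean of compound activation plus 3 SD, cut at about 130% in these data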
#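 system = STAT3-luciferase reporter U3A cells | reagent = IL-6 stimulus at 33 ng/mL final | timing = 1 h compound pre-exposure, 6 h IL-6 stimulation, 37 °C | measured by = luminescence | evaluation = % activation versus median of IL-6-stimulated wells | control set = IL-6-only wells as 100% reference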
# TNF necrop inh: blocks TNF-alpha induced death of Jurkat FADD-/- cells | Jurkat FADD-/- TNF necroptosis rescue, ATP luminescence, 24 h; 0 = TNF only, 100 = no-TNF cells | hit rate 0.068% among 220,000 | activation (protection from cell death), % at 10 µM;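 active = activation, meaning protection from cell death, of at least 50% relative to plate controls; inactive = activation below 50%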;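 note: necroptosis triggered by 40 ng/mL TNF-alpha added together with compound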
# STAT1 blocker: STAT1 signaling inhibition | NIH 3T3 STAT1-luciferase reporter, IFN-gamma, luminescence | inhibition, % at 5.5 µM | hit rate 0.35% among 200,000 | AID 920;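 active = inhibition above a set limit, the mean inhibition across all tested compounds plus 3 SD, cut at about 34% in these data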
# zVAD death inh: blocks zVAD induced death of L929 cells; L929 zVAD necroptosis rescue, ATP luminescence, 24 h; with zVAD 60 µM; viability rescue, % at 10 µM; hit rate 0.38% among 220,000; AID 1377;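 active = activation, scaled between plate controls, above about 75%, limit read from the data; inactive = activation under that limit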
# STAT3 blocker: reduces IL-6 driven STAT3 reporter signal. AID 862. hit rate 0.89% among 190,000. U3A cells, IL-6 STAT3-luciferase reporter, luminescence; host cell line lacks STAT1. inhibition, % at 5.5 µM;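 active = inhibition above the mean inhibition across all screened compounds plus 3 SD, cut at about 44% in these data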
# zVAD necrop conf: confirmed blocker of zVAD induced death in L929 cells. L929 zVAD-induced necroptosis rescue, ATP luminescence, 24 h. AID 463117. shares compounds with zVAD death inh. hit rate 16% among 760. activation (protection from necroptosis), % at 10 µM;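 active = mean protection from necroptosis of at least 50% over duplicate tests; inactive = mean protection below 50%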
# Hits are given with their value; i = inactive; nt = no result shown. Rows were chosen to be rich in hits. Some 2.1% of all compounds tested hit in one or more screens of this group.
SMILES,STAT3 activator,TNF necrop inh,STAT1 blocker,zVAD death inh,STAT3 blocker,zVAD necrop conf
Cc1csc(NC(=O)CSc2nc3[nH]ncc3c(=O)[nH]2)n1,i,i,i,i,i,nt
O=C(/C=C/c1ccc2c(c1)OCO2)Nc1nc(-c2ccc(F)cc2F)cs1,i,i,i,i,i,nt
CCOC(=O)CCCc1c[nH]c2ccccc12,i,i,i,i,i,nt
COc1ccc(NC(=O)c2ccccn2)cc1OC,i,i,i,i,i,nt
CCCn1c(=O)c2ccccc2n2c(SCc3nc4ccccc4s3)nnc12,i,i,i,i,i,nt
O=C(Cc1ccc(F)cc1)Nc1cccc(-c2ccc3nncn3n2)c1,i,i,i,89,i,i
COc1ccc(NC(=O)Nc2nc3c(s2)CCCC3)cc1,i,i,i,79,i,i
CC(=O)Nc1cccc(NC(=O)Nc2cccc(Cl)c2C)c1,i,i,i,i,i,nt
COc1ccccc1N(CC(O)COc1c(C)cc(C)cc1C)S(=O)(=O)c1ccccc1 (centres undefined),i,i,i,i,i,nt
COc1ccc(C(=O)Nc2ccc(-c3nnn(CC(=O)NCc4ccco4)n3)cc2)cc1,nt,i,nt,77,nt,i
CC(C(=O)N1CCc2ccccc2C1)N1C(=O)c2ccccc2C1=O (centres undefined),nt,i,nt,i,nt,nt
CC(=O)Nc1ccc(C(=O)OCC(=O)NC(=O)NC(C)(C)C)cc1,i,i,i,i,i,nt
Cc1c(Cl)cccc1NC(=O)Nc1cc(C(C)(C)C)nn1C,nt,i,nt,81,nt,i
O=C(O)c1ccc(/C=N/Nc2nc3ccccc3[nH]2)cc1,nt,i,nt,i,nt,nt
CN(C)S(=O)(=O)c1ccc(Cl)c(NC(=O)CSc2nnnn2-c2ccc(O)cc2)c1,i,i,i,86,i,88
COC(=O)c1cc(S(=O)(=O)C(C)C)c(S(C)=O)s1 (centres undefined),nt,i,nt,77,nt,i
COC(=O)c1ccc(/C=N/Nc2nc3ccccc3[nH]2)cc1,i,i,i,82,i,i
C(=N\Nc1nc2ccccc2[nH]1)/c1ccc2c(c1)OCO2,i,i,i,79,i,i
COc1ccc(OCC(=O)Nc2ccc(C)c(S(=O)(=O)N(C)C)c2)cc1,i,i,i,81,i,i
CC(=O)Nc1ccc(/C=N/Nc2nc3ccccc3[nH]2)cc1,i,i,i,88,i,i
C(=N\Nc1nc2ccccc2[nH]1)/c1ccncc1,i,i,i,78,i,51
O=C(Cn1nnc(-c2ccc(NC(=O)c3ccccc3F)cc2)n1)NCc1ccc(F)cc1,nt,i,nt,84,nt,i
COc1cc2ncnc(NCc3ccc(C)cc3)c2cc1OC,i,i,i,i,i,nt
O=C(Nc1nccs1)c1ccc(S(=O)(=O)NCc2cccs2)cc1,i,i,i,100,i,85
O=C(Nc1ccc(-c2noc(COc3ccccc3Cl)n2)cc1)c1ccco1,i,i,i,98,i,i
SMILES,STAT3 activator,TNF necrop inh,STAT1 blocker,zVAD death inh,STAT3 blocker,zVAD necrop conf
CN(c1ccc(C(=O)Nc2nccs2)cc1)S(=O)(=O)c1ccccc1,i,i,i,89,i,86
COc1ccc(-n2c(C)cc(C(=O)CSc3ccc(NC(C)=O)cc3)c2C)cc1,i,i,i,i,i,nt
COc1ccc(N2C3=C(CC4=C2CC(C)(C)CC4=O)C(=O)CC(C)(C)C3)cc1,i,i,i,95,i,i
CC(=O)c1sc(Nc2ccccn2)nc1C,i,i,i,96,i,i
COc1ccccc1C(=O)Nc1nnc(-c2ccco2)s1,i,i,i,i,i,nt
OCC1(Cc2ccc(Cl)cc2)CCN(Cc2ccccc2F)CC1,i,i,i,i,i,nt
Cc1ccc(CC2SC(N)=NC2=O)cc1 (centres undefined),i,i,i,83,i,i
CC(=O)Nc1ccc(Sc2ncccc2C(=O)Nc2ccc(OC(F)(F)F)cc2)cn1,i,i,i,80,i,77
COc1ccc(C(=O)/C(=C\c2ccco2)N2C=CC=CC2=C(C#N)C#N)cc1,i,i,i,97,i,i
NC(=O)C(C(=O)/C=C/c1ccc(Cl)cc1)=C1SCCS1,nt,i,nt,82,nt,i
Cc1ccc(NS(=O)(=O)c2ccc(C(=O)N3CCN(c4ccccn4)CC3)cc2)cc1,i,i,i,i,i,nt
